# Reference: ChEMBL document CHEMBL3112469, “Substituted 2-phenylimidazopyridines: a new class of drug leads for human African trypanosomiasis” (J Med Chem, 2014)
# How the values were obtained:
# L6 = assay: Cytotoxicity against rat L6 cells after 48 hrs by Alamar Blue assay; format: cell-based; conditions: l6, 48 h
# [1] = tested on: Trypanosoma brucei brucei; assay: Antiparasitic activity against Trypanosoma brucei brucei BF427 assessed as growth inhibition by Alamar Blue assay; format: functional, organism-based
# Summary of the method: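 Bloodstream-form T. brucei brucei BF427 grown with serial compound dilutions, each tested in triplicate. Growth quantified with AlamarBlue. Pentamidine isothionate included in every assay as positive control.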
# [2] = Cytotoxicity against human CRL8155 cells after 48 hrs by Alamar Blue assay; format: cell-based; conditions: crl8155, 48 h
# HepG2 = assay: Cytotoxicity against human HepG2 cells after 48 hrs by Alamar Blue assay; format: cell-based; conditions: hepg2, 48 h
Structure (SMILES),EC50 [1] [µM],CC50 (L6) [µM],CC50 [2] [µM],CC50 (HepG2) [µM]
COc1ncc(-c2cnc3[nH]c(-c4cc(NC(=O)N5CCCC5)ccc4F)nc3c2)cn1,0.06,–,3.9,9.8
O=C(Nc1ccc(F)c(-c2nc3cc(-c4cncc(Cl)c4)cnc3[nH]2)c1)N1CCCC1,0.005,–,38,> 50
Cc1cncc(-c2cnc3[nH]c(-c4cc(NC(=O)N5CCCC5)ccc4F)nc3c2)c1,0.01,–,> 50,> 50
O=C(Nc1ccc(F)c(-c2nc3cc(-c4cnc(Cl)nc4)cnc3[nH]2)c1)N1CCCC1,0.04,14.3,–,–
CC(=O)N(C(=O)c1ccco1)c1ccc(F)c(-c2nc3ncccc3o2)c1,0.5,–,–,–
O=C(Nc1ccc(F)c(-c2nc3ncccc3o2)c1)c1cccnc1,7,> 50,–,–
COc1ccccc1-c1cnc2[nH]c(-c3cc(NC(=O)N4CCCC4)ccc3F)nc2c1,0.005,–,13,> 50
Nc1ccc(Cl)c(-c2nc3ncccc3o2)c1,> 20,–,–,–
O=C(c1ccco1)N(C(=O)c1ccco1)c1ccc(F)c(-c2nc3ncccc3o2)c1,0.12,> 50,> 50,> 50
COc1cc([C@@H]2c3cc4c(cc3[C@H](O)[C@H]3COC(=O)[C@H]23)OCO4)cc(OC)c1OC [PODOFILOX],–,0.014,–,–
O=C(Nc1ccc(F)c(-c2nc3ncccc3o2)c1)c1cnccn1,0.9,> 50,–,–
O=C(Nc1ccc(F)c(-c2nc3cc(-c4cncc(N5CCCC5)c4)cnc3[nH]2)c1)N1CCCC1,0.02,–,8,> 50
Cn1cncc1C(=O)Nc1ccc(F)c(-c2nc3ncccc3o2)c1,> 20,> 50,–,–
Cc1cc(-c2cnc3[nH]c(-c4cc(NC(=O)N5CCCC5)ccc4F)nc3c2)ccc1F,0.02,–,> 50,–
COc1ccc(-c2cnc3[nH]c(-c4cc(NC(=O)N5CCCC5)ccc4F)nc3c2)cn1,0.005,–,> 50,> 50
Cc1cccc(-c2cnc3[nH]c(-c4cc(NC(=O)N5CCCC5)ccc4F)nc3c2)c1,0.002,–,5,10
O=C(Nc1ccc(F)c(-c2nc3cc(-c4ccsc4)cnc3[nH]2)c1)N1CCCC1,0.002,–,6,> 50
O=C(Nc1ccc(F)c(-c2nc3ncccc3o2)c1)C1CCCO1 (centres undefined),> 10,–,–,–
CCN(CC)CCCC(C)Nc1c2ccc(Cl)cc2nc2ccc(OC)cc12 (centres undefined) [QUINACRINE],–,–,3.92,9.78
O=C(Nc1ccccc1)Nc1ccc(Cl)c(-c2nc3ncccc3o2)c1,12,> 50,–,–

Structure (SMILES),EC50 [1] [µM],CC50 (L6) [µM],CC50 [2] [µM],CC50 (HepG2) [µM]
Fc1ccc(NCc2ccccc2)cc1-c1nc2ncccc2o1,> 20,–,–,–
O=C(Nc1ccc(F)c(-c2nc3cc(-c4cccnc4)cnc3[nH]2)c1)N1CCCC1,0.005,–,14,> 50
O=S(=O)(Nc1ccc(Cl)c(-c2nc3ncccc3o2)c1)c1ccccc1,> 20,> 50,–,–
Nc1cccc(-c2cnc3[nH]c(-c4cc(NC(=O)N5CCCC5)ccc4F)nc3c2)c1,0.01,–,5,40
N=C(N)c1ccc(OCCCCCOc2ccc(C(=N)N)cc2)cc1 [PENTAMIDINE],0.00174,–,–,–
CC(C)NC(=O)Nc1ccc(Cl)c(-c2nc3ncccc3o2)c1,1,> 50,–,–
O=C(Nc1ccc(F)c(-c2nc3ncccc3o2)c1)c1cc2ccccc2o1,> 10,> 50,–,–
Fc1ccc(N(Cc2ccccc2)Cc2ccccc2)cc1-c1nc2ncccc2o1,1.1,> 50,–,–
Cc1ccc(C(=O)Nc2ccc(F)c(-c3nc4ncccc4o3)c2)o1,0.2,> 50,–,–
O=C(Nc1ccc(F)c(-c2nc3cc(-c4cccc(OC(F)(F)F)c4)cnc3[nH]2)c1)N1CCCC1,0.03,–,11,> 50
CNC(=O)Nc1ccc(F)c(-c2nc3ncccc3o2)c1,3.8,> 50,–,–
Cn1cccc1C(=O)Nc1ccc(F)c(-c2nc3ncccc3o2)c1,1.1,> 50,–,–
CC(=O)Nc1ccc(F)c(-c2nc3ncccc3o2)c1,> 20,> 50,–,–
O=C(Nc1ccc(F)c(-c2nc3cc(-c4cncnc4)cnc3[nH]2)c1)N1CCCC1,0.03,–,12,> 50
CS(=O)(=O)Nc1ccc(Cl)c(-c2nc3ncccc3o2)c1,6.1,> 50,–,–
CC(=O)c1cccc(-c2cnc3[nH]c(-c4cc(NC(=O)N5CCCC5)ccc4F)nc3c2)c1,0.003,–,–,–
CN(C(=O)c1ccco1)c1ccc(F)c(-c2nc3ncccc3o2)c1,> 10,> 50,–,–
COc1cccc(-c2cnc3[nH]c(-c4cc(NC(=O)N5CCCC5)ccc4F)nc3c2)c1,0.01,–,3.6,35
Cc1ccoc1C(=O)Nc1ccc(F)c(-c2nc3ncccc3o2)c1,0.1,> 50,–,–
O=C(Nc1ccc(F)c(-c2nc3ncc(-c4ccc(-c5ccccc5)cc4)cc3o2)c1)c1ccco1,0.42,> 50,–,–

# The next lines start with results.
EC50 [1] [µM],Structure (SMILES),CC50 (L6) [µM],CC50 [2] [µM],CC50 (HepG2) [µM]
0.05,O=C(Nc1ccc(F)c(-c2nc3ncc(-c4cccc(Cl)c4)cc3o2)c1)c1ccco1,> 50,–,–
> 10,O=C(Nc1ccc(F)c(CNc2ccc(Cl)cn2)c1)c1ccco1,–,–,–
> 20,O=C(Nc1ccc(Cl)c(-c2nc3ccccc3o2)c1)c1cccc(F)c1,–,–,–
> 20,O=C(Nc1ccc(Cl)c(-c2nc3ccccc3o2)c1)c1ccco1,–,–,–
> 20,O=C(Nc1ccc(Cl)c(-c2nc3ccccc3o2)c1)C1CCCCC1,–,–,–
0.23,O=C(Nc1ccc(F)c(-c2nc3ncc(Br)cc3o2)c1)c1ccco1,> 50,–,–
1.9,O=C(Nc1ccc(F)c(-c2nc3ncccc3o2)c1)c1cnco1,> 50,–,–
> 20,O=C(Nc1ccc(Cl)c(-c2nc3ccccc3o2)c1)c1ccccc1,–,–,–
0.4,N#Cc1ccc(NC(=O)c2ccco2)cc1-c1nc2ncccc2o1,> 50,–,–
0.09,O=C(Nc1ccc(Cl)c(-c2nc3ncccc3o2)c1)N1CCCC1,–,> 50,> 50
0.05,O=C(Nc1ccc(F)c(-c2nc3cc(Cl)cnc3[nH]2)c1)N1CCCC1,15,> 50,> 50
1.9,O=C(Nc1ccc(Cl)c(-c2nc3ncccc3o2)c1)N1CCCCC1,–,–,–
0.15,O=C(Nc1ccc(F)c(-c2nc3ncccc3o2)c1)c1ccoc1,> 50,–,–
> 20,O=C(Nc1ccc(Cl)c(C(=O)N2CCOCC2)c1)c1ccco1,–,–,–
0.004,O=C(Nc1ccc(F)c(-c2nc3cc(-c4ccoc4)cnc3[nH]2)c1)N1CCCC1,–,25,> 50
10,O=C(Nc1ccc(F)c(-c2nc3ccc(Cl)nc3[nH]2)c1)c1ccco1,–,–,–
> 20,CN1CCN(C(=O)c2cc(NC(=O)c3ccco3)ccc2Cl)CC1,–,–,–
1.5,O=C(Nc1ccc(Cl)c(-c2nc3ncccc3o2)c1)c1cccs1,> 50,–,–
> 20,O=C(Nc1ccc(Cl)c(C(=O)N2CCNCC2)c1)c1ccco1,–,–,–
0.2,O=C(Nc1ccc(F)c(-c2nc3cccnc3[nH]2)c1)c1ccco1,–,–,–
0.17,COc1ccc(-c2cnc3nc(-c4cc(NC(=O)c5ccco5)ccc4F)oc3c2)cc1,–,–,–
0.07,O=C(Nc1ccc(F)c(-c2nc3cc(Cl)cnc3[nH]2)c1)c1ccco1,> 50,1.7,> 50

EC50 [1] [µM],Structure (SMILES),CC50 (L6) [µM],CC50 [2] [µM],CC50 (HepG2) [µM]
0.43,Cc1ccc(NC(=O)c2ccco2)cc1-c1nc2ncccc2o1,> 50,–,–
> 20,O=C(Nc1ccc(Cl)c(-c2nc3ccccc3o2)c1)c1ccccc1F,–,–,–
0.002,O=C(Nc1ccc(F)c(-c2nc3cc(-c4cccc(Cl)c4)cnc3[nH]2)c1)N1CCCC1,–,2.8,> 50
0.12,O=C(Nc1ccc(F)c(-c2nc3ncccc3o2)c1)c1ccco1,> 50,–,–
> 20,O=C(Nc1ccc(F)c(-c2nc3cnccc3o2)c1)c1ccco1,–,–,–
0.4,CN(C)C(=O)Nc1ccc(Cl)c(-c2nc3ncccc3o2)c1,> 50,–,–
> 10,COc1ccc(NC(=O)c2ccco2)cc1-c1nc2ncccc2o1,> 50,–,–
0.12,O=C(Nc1ccc(F)c(-c2nc3c(Cl)ccnc3[nH]2)c1)c1ccco1,–,–,–
> 20,Cc1ccccc1C(=O)Nc1ccc(Cl)c(-c2nc3ccccc3o2)c1,–,–,–
0.2,O=C(Nc1ccc(F)c(-c2nc3cc(F)cnc3[nH]2)c1)c1ccco1,–,–,–
0.38,N#Cc1cnc2nc(-c3cc(NC(=O)c4ccco4)ccc3F)oc2c1,> 50,–,–
0.005,O=C(Nc1ccc(F)c(-c2nc3cc(-c4ccccc4Cl)cnc3[nH]2)c1)N1CCCC1,–,–,–
7,O=C(Nc1ccc(F)c(C(=O)Nc2ccc(Cl)cn2)c1)c1ccco1,–,–,–
0.41,Fc1ccc(NC(=S)c2ccco2)cc1-c1nc2ncccc2o1,> 50,–,–
0.004,O=C(Nc1ccc(F)c(-c2nc3cc(-c4ccnc(Cl)c4)cnc3[nH]2)c1)N1CCCC1,–,> 50,> 50
0.01,O=C(Nc1ccc(F)c(-c2nc3cc(-c4ccc(Cl)nc4)cnc3[nH]2)c1)N1CCCC1,–,3.8,> 50
> 50,O=C(Nc1ccc(-c2ccc(F)cc2)c(-c2nc3ncccc3o2)c1)c1ccco1,> 50,–,–
> 20,Cc1cccc(C(=O)Nc2ccc(Cl)c(-c3nc4ccccc4o3)c2)c1,–,–,–
> 20,O=C(Nc1ccc(-c2ccncc2)c(-c2nc3ncccc3o2)c1)c1ccco1,–,–,–
7.1,O=C(Nc1ccc(Cl)c(-c2nc3ncccc3o2)c1)c1ccccc1,> 50,–,–
0.004,O=C(Nc1ccc(F)c(-c2nc3cc(-c4cccs4)cnc3[nH]2)c1)N1CCCC1,–,9,–
> 50,O=C(Nc1ccc(-c2ccc(F)c(F)c2)c(-c2nc3ncccc3o2)c1)c1ccco1,> 50,–,–
